Screening results as filed in PubChem.
Shown are actives, neighbours in structure and some others; about 2.3% of the full set was active somewhere.
TRPC4 act – activators of mouse TRPC4 channel, primary screen, Fluo4 calcium, HEK293 TRPC4beta/mu-opioid cells. Short transient receptor potential channel 4 (Mus musculus), Q9QUQ5. Fluo4 calcium fluorescence; stronger effect = higher value. B-score at 10 µM. 0.49% of 310,000 active;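 active = B-score above 5 SD of library B-scores, and initial fluorescence ratio not above library mean plus 5 SD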;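 note: positive B-score marks a calcium rise read as TRPC4 activation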
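System – HEK293 cells stably co-expressing mouse TRPC4beta and mu-opioid receptor · Signal – Fluo4 calcium-sensitive dye fluorescence, kinetic, 1 Hz baseline · Benchmarks – buffer (low) and maximal DAMGO (high) · Read-out – B score of integrated fluorescence ratio per well · Incubation – dye loading 45 min room temperature, 110 s kinetic read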
TRPC6 inh – mouse TRPC6 channel inhibitors, primary screen, cell-based, HEK293, membrane potential dye; Short transient receptor potential channel 6 (Mus musculus), Q61143; ACh-evoked depolarization; stronger effect = lower value; B-score at 10 µM; 1.1% of 310,000 active; AID 2553, 2010;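 active = B-score under library mean minus 3 SD, initial fluorescence not abnormally high, positive integrated signal ratio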;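 note: B-score derived from integrated fluorescence ratio over the kinetic read; more negative B-score means stronger inhibition of depolarization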
Target sequence (Q61143 whole entry, looked up): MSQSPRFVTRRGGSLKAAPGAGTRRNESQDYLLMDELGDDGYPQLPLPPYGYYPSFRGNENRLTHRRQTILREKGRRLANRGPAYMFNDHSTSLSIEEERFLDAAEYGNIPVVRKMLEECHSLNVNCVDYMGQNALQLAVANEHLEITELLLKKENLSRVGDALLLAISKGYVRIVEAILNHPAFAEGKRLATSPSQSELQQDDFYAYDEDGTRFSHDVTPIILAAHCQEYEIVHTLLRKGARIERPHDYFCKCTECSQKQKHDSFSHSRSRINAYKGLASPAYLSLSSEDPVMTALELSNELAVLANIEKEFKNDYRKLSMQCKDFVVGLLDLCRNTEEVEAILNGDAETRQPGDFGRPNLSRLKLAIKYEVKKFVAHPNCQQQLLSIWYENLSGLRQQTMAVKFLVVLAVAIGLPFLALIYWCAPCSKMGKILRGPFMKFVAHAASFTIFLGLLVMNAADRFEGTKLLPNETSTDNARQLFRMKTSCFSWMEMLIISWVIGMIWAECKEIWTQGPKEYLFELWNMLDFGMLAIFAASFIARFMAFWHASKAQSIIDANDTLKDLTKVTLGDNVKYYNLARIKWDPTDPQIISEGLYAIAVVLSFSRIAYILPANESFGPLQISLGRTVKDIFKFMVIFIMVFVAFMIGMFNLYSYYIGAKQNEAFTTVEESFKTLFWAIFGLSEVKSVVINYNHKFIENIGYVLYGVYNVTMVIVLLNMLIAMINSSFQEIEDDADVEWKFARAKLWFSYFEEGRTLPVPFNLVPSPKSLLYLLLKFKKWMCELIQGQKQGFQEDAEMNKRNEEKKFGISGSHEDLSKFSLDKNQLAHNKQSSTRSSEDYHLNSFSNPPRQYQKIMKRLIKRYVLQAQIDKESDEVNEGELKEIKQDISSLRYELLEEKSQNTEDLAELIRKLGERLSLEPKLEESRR
TRPC4 potent – positive allosteric modulators of TRPC4, primary screen, cell-based, mouse TRPC4beta, HEK293 mu-opioid, Fluo-4 calcium. Short transient receptor potential channel 4 (Mus musculus), Q9QUQ5. DAMGO EC20, Fluo-4 Ca2+ flux; stronger effect = higher value. B-score at 10 µM. 0.42% of 310,000 active. AID 2227, 2009;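 active = B-score of calcium response area above 5 SD of library B-scores, with initial fluorescence ratio within 5 SD of library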;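 note: B-score of integrated fluorescence ratio over time as area under calcium response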
TRPC4 inh – inhibitors of mouse TRPC4 channel, primary screen, Fluo4 calcium, HEK293 TRPC4beta/mu-opioid cells; Short transient receptor potential channel 4 (Mus musculus), Q9QUQ5; DAMGO-evoked Fluo4 calcium flux; stronger effect = lower value; B-score at 10 µM; 0.39% of 300,000 active; AID 2247, 2010;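 active = B-score over 3 SD under the library average, no early fluorescence shift, positive overall ratio signal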
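Assay system: HEK293 cells with stable TRPC4beta plus mu-opioid receptor expression; Probe or stimulus: DAMGO in two steps, submaximal then maximal; Dosing: single-point compound dosing; Measured by: Fluo4 calcium-dye fluorescence, kinetic read; Read-out basis: B score from integrated Fluo4 fluorescence ratio.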
TRPC6 activator – mouse TRPC6 channel activators, primary screen, cell-based, HEK293, membrane potential dye | B-score at 10 µM | 0.13% of 310,000 active | HEK293-TRPC6 membrane potential dye fluorescence; stronger effect = higher value | AID 2550, 2010 | Short transient receptor potential channel 6 (Mus musculus), Q61143;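 active = B-score of the integrated fluorescence ratio above library mean plus 3 SD, and starting fluorescence ratio within library mean plus 5 SD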;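 note: higher score means more depolarization so channel activation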
TRPC4 spec 2 – second check of whether TRPC6 inhibitors also affect mouse TRPC4. shares compounds with TRPC6 inh. HEK293 TRPC4/MOR, membrane potential dye fluorescence; channel activated by saturating DAMGO dose. inhibition, % at 10 µM. 42% of 920 active. AID 2776;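 active = compounds whose fluorescence signal differed from control wells by over 3 SD, either direction, in both duplicate plates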
TRPC4 spec – mouse TRPC4 modulation by TRPC6 hits, confirmation, selectivity assay for TRPC6 inhibitor project, cell-based, HEK293 TRPC4/mu-opioid, membrane potential dye. shares compounds with TRPC6 inh. membrane potential fluorescence. activity change, negative = inhibition, % at 10 µM. 61% of 920 active;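 active = rise or fall in signal beyond 3 SD of buffer-only wells in both replicate plates, either sign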;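 note: integrated kinetic ratio of fluorescence range over baseline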
HEK293 MPD ctr 2-1 – nonspecific membrane potential effects, parental HEK293, confirmation, counter-screen for TRPC6 inhibitor project, cell-based, second counter screen; parental HEK293 membrane potential dye fluorescence; maximal acetylcholine challenge after compound addition; 31% of 920 active; shares compounds with TRPC6 inh; signal change vs control, % at 10 µM;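 active = membrane potential signal moving either way by over 3 SD of the maximum-effect control, in both duplicate plates, meaning non-specific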
HEK293 MPD ctr-1 – membrane potential modulation in parental HEK293, confirmation, counter-screen for TRPC6 inhibitor project, cell-based. parental HEK293 membrane potential dye fluorescence. shares compounds with TRPC6 inh. 60% of 920 active. membrane potential signal change, % at 10 µM;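 active = membrane potential signal shifting up or down by more than 3 SD of buffer-only wells, on both duplicate plates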
HEK293 MPD ctr-2 – parental HEK293 membrane potential modulation, confirmation, counter-screen for TRPC6 modulator project, cell-based; shares compounds with TRPC6 inh; membrane potential dye fluorescence; membrane potential signal change, % at 10 µM; 51% of 2,400 active; AID 488924, 2010;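 active = membrane potential signal moves up or down beyond 5 SD from buffer-only wells, on both duplicate plates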
HEK293 MPD ctr 2-2 – parental HEK293 nonspecific activity of TRPC6 modulators, second screen; membrane potential dye fluorescence; after compound, maximal acetylcholine stimulation; shares compounds with TRPC6 inh; 14% of 2,400 active; inhibition, % at 10 µM;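 active = membrane potential signal drops by more than 5 SD from the mean control signal, in both duplicate plates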;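 note: plate controls were acetylcholine ECmax control wells for no effect and buffer only wells for full effect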
TRPC4/MOR mod – TRPC4 modulation by TRPC6 hit compounds, confirmation, selectivity assay for TRPC6 modulator project, cell-based, HEK293 TRPC4/mu-opioid, membrane potential dye, mouse. shares compounds with TRPC6 inh. membrane potential fluorescence. percent change from control (negative = decrease, positive = increase), % at 10 µM. 69% of 2,400 active. AID 488927, 2010;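 active = membrane potential signal moved up or down beyond 5 SD of buffer control wells, in both duplicate plates, actives on both sides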;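 note: plate controls were assay buffer wells for no effect and DAMGO maximal-effect wells for full effect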
TRPC4/MOR inh 2 – second check of whether TRPC6 modulators also affect mouse TRPC4. shares compounds with TRPC6 inh. HEK293 TRPC4/mu-opioid, membrane potential dye fluorescence; stimulated with maximal-effect DAMGO. inhibition, % at 10 µM. 55% of 2,400 active;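 active = drop in membrane potential signal beyond 5 SD of the control wells in both duplicate plates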;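 note: TRPC4 counter screen for TRPC6 hits run under conditions tuned for TRPC6 not TRPC4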
TRPC6 block conf – mouse TRPC6 channel inhibitors, confirmation, HEK293 cells, membrane potential dye, duplicate | AID 488960, 2010 | shares compounds with TRPC6 inh | 43% of 3,300 active | inhibition, % at 10 µM | ACh-evoked depolarization;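 active = fluorescence ratio falls more than 5 SD below the full-stimulation control mean, in both duplicate runs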;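 note: integrated fluorescence ratio of peak minus minimum over baseline after agonist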
TRPC6 act confirm – mouse TRPC6 channel activators, confirmation, HEK293 cells, membrane potential dye, duplicate | shares compounds with TRPC6 inh | HEK293-TRPC6 membrane potential dye fluorescence, FDSS | activation, % at 10 µM | 11% of 2,800 active | AID 488961, 2010;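 active = ratio signal rise beyond 5 SD above unstimulated control wells' mean, seen in both duplicate runs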;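 note: plate controls were buffer EC0 wells for no effect and acetylcholine ECmax response for full effect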
An asterisk follows results filed as active; i = inactive; x = no result shown.

SMILES	TRPC4 act	TRPC6 inh	TRPC4 potent	TRPC4 inh	TRPC6 activator	HEK293 MPD ctr-2	HEK293 MPD ctr 2-2	TRPC4/MOR mod	TRPC4/MOR inh 2	TRPC6 block conf	TRPC6 act confirm	others
CCCCCCC(=O)N1CCC(c2nc3c(nnn3Cc3ccccc3Cl)c(=O)[nH]2)CC1	i	-10.7*	i	i	14.3*	131.0%*	i	22.5%*	i	73.5%*	127.0%*
Cc1ccccc1Nc1c(-c2ccc(N3CCOCC3)cc2)nc2cnccn12	i	i	i	i	i	x	x	x	x	x	x
Cc1nc2c(cc1C#N)C(=O)c1ccccc1-2	i	-5.04*	i	i	i	-114.5%*	i	-22.5%*	i	i	i
CCOC(=O)C1(C)/C(=N/Nc2ccccc2Cl)C(=O)C(=O)N1c1ccccc1 (centres undefined)	i	-5.06*	i	i	i	-76.5%*	i	-21.0%*	48.5%*	i	i
COc1ccc(Oc2c(C(F)(F)F)oc3cc(OCC(=O)O)ccc3c2=O)cc1	i	-5.17*	i	i	i	i	i	i	i	i	i
Cc1oc(-c2ccc(Cl)cc2)nc1CN1CCC(C(=O)NCCCN2CCCC(C)C2)CC1 (centres undefined)	i	i	i	i	i	x	x	x	x	x	x
Cc1cc(=O)n2c3ccccc3n(CC(O)CN3CCCC3)c2c1C#N (centres undefined)	i	-7.97*	i	i	i	x	x	x	x	52.6%*	i	TRPC4 spec 2=68.5%*;TRPC4 spec=-19.1%*;HEK293 MPD ctr 2-1=i;HEK293 MPD ctr-1=-280.5%*
COc1ccc(OC)c(NC(=O)COC(=O)Cc2ccc(Br)cc2)c1	i	i	i	i	i	x	x	x	x	x	x
COc1cc(OC)cc(C(=O)NNC(=O)CN2C(=O)NC(C)(c3ccc(C)cc3)C2=O)c1 (centres undefined)	i	i	i	i	i	x	x	x	x	x	x
COc1ccc(-c2c[n+]3c(n2-c2ccccc2)SCC3)cc1	i	-8.24*	i	i	i	x	x	x	x	62.9%*	i	TRPC4 spec 2=i;TRPC4 spec=-11.6%*;HEK293 MPD ctr 2-1=-12.0%*;HEK293 MPD ctr-1=-172.5%*
CCOc1cc(N2CCOCC2)c(OCC)cc1NC(=O)CN1CCN(Cc2ccc3c(c2)OCO3)CC1	i	i	i	i	i	x	x	x	x	x	x
CCCN(CCC)CC(O)Cn1cc(/C=C/C(=O)c2cccs2)c2ccccc21 (centres undefined)	i	-10.6*	i	i	i	x	x	x	x	i	i	TRPC4 spec 2=24.0%*;TRPC4 spec=9.6%*;HEK293 MPD ctr 2-1=i;HEK293 MPD ctr-1=16.5%*
O=C(Nc1ccc(S(=O)(=O)N2CCCCC2c2cccnc2)cc1)c1c(F)cccc1F (centres undefined)	i	-5.06*	i	i	i	i	i	i	i	i	i
CC(C)c1ccc(OCC(=O)Nc2cccc3c2CCCC3)cc1	i	i	i	i	i	x	x	x	x	x	x
COc1ccc(S(=O)(=O)N2CCC(N3CCN(Cc4ccccc4)CC3)CC2)cc1	i	-5.31*	i	i	i	134.0%*	i	18.0%*	32.5%*	43.5%*	x
CCOC(=O)c1cnc2ccc(C)cc2c1NCCN1CCOCC1	i	-5.06*	i	i	i	i	i	15.0%*	34.0%*	42.5%*	i
CC(=O)c1ccc(NC(=O)Nc2cccnc2)cc1	i	i	i	i	i	x	x	x	x	x	x
CC1CCN(C(=O)COC(=O)CCCN2C(=O)c3cccc4cccc(c34)C2=O)CC1	i	i	i	i	i	x	x	x	x	x	x
O=C(c1ccc(Oc2cc(Cl)cc(Cl)c2)o1)N1CCCCC1	i	-5.56*	i	i	i	i	i	i	i	i	i
COc1ccc(OC)c(NC(=O)CSc2nnc(C3CCCCC3)n2N)c1	i	i	i	i	i	x	x	x	x	x	x
O=[N+]([O-])CC(=Nc1ccc(F)cc1)N/N=C\c1oc(O)c2ccccc12	i	i	i	i	i	x	x	x	x	x	x
Nc1ccc(CCn2ccnc2)cc1	i	i	i	i	i	x	x	x	x	x	x
O=S(=O)(c1cnccc1N1CCN(CCO)CC1)N1CCCCC1	i	i	i	i	i	x	x	x	x	x	x
COc1ccc(C(CCN2CCCC(C)C2)c2c(OC)cc(OC)c3c(-c4ccccc4)cc(=O)oc23)cc1 (centres undefined)	i	i	i	i	i	x	x	x	x	x	x
CCN(CC)CCNc1nc(SC)nc2sc3c(c12)CCN(C)C3	i	i	i	i	i	x	x	x	x	x	x
Cc1ccc(-n2nc3c(c2NC(=O)c2c(-c4ccccc4Cl)noc2C)CS(=O)(=O)C3)c(C)c1	i	-5.47*	i	i	i	100.0%*	i	24.0%*	i	i	x
